Consider 35 compounds from ChEMBL document CHEMBL1142529.

Each structure is given as a SMILES string.

Assay [1] has as its target T1, Quinolone resistance protein NorA (Staphylococcus aureus) (UniProt P0A0J7).
T1 sequence (whole entry): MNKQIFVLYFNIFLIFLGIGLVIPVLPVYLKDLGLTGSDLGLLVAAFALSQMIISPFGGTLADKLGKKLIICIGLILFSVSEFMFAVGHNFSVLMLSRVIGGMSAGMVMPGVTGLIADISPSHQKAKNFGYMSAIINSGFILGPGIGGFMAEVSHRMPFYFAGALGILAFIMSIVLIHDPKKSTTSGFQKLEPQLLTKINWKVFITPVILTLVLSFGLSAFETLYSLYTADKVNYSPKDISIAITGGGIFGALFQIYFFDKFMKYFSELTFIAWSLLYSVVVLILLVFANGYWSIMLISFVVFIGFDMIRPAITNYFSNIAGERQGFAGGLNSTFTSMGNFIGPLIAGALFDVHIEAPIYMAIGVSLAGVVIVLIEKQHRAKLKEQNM
Put plainly: Inhibition of NorA efflux pump in Staphylococcus aureus 1199B assessed as fold reduction of ciprofloxacin MIC at 25 ug/ml. An outline of the steps:
(§1)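 Broth checkerboard synergy in Mueller–Hinton broth with twofold serial dilutions. Each candidate EPI was run at seven concentrations (100–1.56 µg/mL) against ciprofloxacin at 10 concentrations (16–0.03 µg/mL). Incubation was 18 h at 37 °C, and growth was scored visually. The fold drop in ciprofloxacin MIC was read at the stated EPI concentration.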

Assay [2] concerns the target T1, Quinolone resistance protein NorA (Staphylococcus aureus). In words: Inhibition of NorA efflux pump in Staphylococcus aureus 1199 assessed as fold reduction of ciprofloxacin MIC at 25 ug/ml. An outline of the steps:
as §1

The target is the same in assay [3]. In words: Inhibition of NorA efflux pump in Staphylococcus aureus 1199B assessed as fold reduction of ciprofloxacin MIC at >100 ug/ml.
Assay [4] has the same target. In words: Inhibition of NorA efflux pump in Staphylococcus aureus 1199 assessed as fold reduction of ciprofloxacin MIC at >100 ug/ml. An outline of the steps: as §1
For assay [5] the target is unchanged. In words: Inhibition of NorA efflux pump in Staphylococcus aureus 1199B assessed as fold reduction of ciprofloxacin MIC at 3.12 ug/ml. An outline of the steps: as §1
Assay [6] shares this target. In words: Inhibition of NorA efflux pump in Staphylococcus aureus 1199 assessed as fold reduction of ciprofloxacin MIC at 3.12 ug/ml. An outline of the steps: as §1
The target is the same in assay [7]. In words: Inhibition of NorA efflux pump in Staphylococcus aureus 1199B assessed as fold reduction of ciprofloxacin MIC at 6.25 ug/ml. An outline of the steps:
as §1

For assay [8] the target is unchanged. In words: Inhibition of NorA efflux pump in Staphylococcus aureus 1199 assessed as fold reduction of ciprofloxacin MIC at 6.25 ug/ml. An outline of the steps: as §1
Assay [9] shares this target. In words: Inhibition of NorA efflux pump in Staphylococcus aureus 1199B assessed as fold reduction of ciprofloxacin MIC at 100 ug/ml. An outline of the steps: as §1
For assay [10] the target is unchanged. In words: Inhibition of NorA efflux pump in Staphylococcus aureus 1199 assessed as fold reduction of ciprofloxacin MIC at 100 ug/ml. An outline of the steps:
as §1

Assay [11] shares this target. In words: Inhibition of NorA efflux pump in Staphylococcus aureus 1199B assessed as fold reduction of ciprofloxacin MIC at 1.5 ug/ml. An outline of the steps: as §1
Assay [12] has the same target. Put plainly: Inhibition of NorA efflux pump in Staphylococcus aureus 1199 assessed as fold reduction of ciprofloxacin MIC at 1.5 ug/ml. An outline of the steps: as §1
The target is the same in assay [13]. Put plainly: Inhibition of NorA efflux pump in Staphylococcus aureus 1199 assessed as fold reduction of ciprofloxacin MIC at 12.5 ug/ml. An outline of the steps: as §1
Assay [14] has the same target. Put plainly: Inhibition of NorA efflux pump in Staphylococcus aureus 1199B assessed as fold reduction of ciprofloxacin MIC at 12.5 ug/ml. An outline of the steps: as §1

`CC(C)NC(=O)/C=C/C=C/c1ccc2c(c1)OCO2`: the fold change (FC) in [1] stood at 2; in [2], 0.
As for `O=C(CCCCc1ccc2c(c1)OCO2)Nc1ccc(C(=O)Nc2ccccc2)cc1`, the fold change (FC) in [3] and in [4] was 0 in each case.
On to `O=C(/C=C/C=C/c1ccc2c(c1)OCO2)Nc1ccccc1CO`, for which the fold change (FC) in [1] is 2; in [2], 0.
For `O=C(/C=C/C=C/c1ccc2c(c1)OCO2)N1CCOCC1`, the fold change (FC) in assay [3] and in assay [4] was 0 in each case.
As to `O=C(/C=C/C=C/c1ccc2c(c1)OCO2)Nc1ccc2ncsc2c1`, the fold change (FC) worked out at 2 in assay [5] and 0 in assay [6].
For `CC[C@@H](CO)NC(=O)/C=C/C=C/c1ccc2c(c1)OCO2`, the fold change (FC) turned out to be 2 in assay [1] and 0 in [2].
As to `N#CCc1ccccc1NC(=O)/C=C/C=C/c1ccc2c(c1)OCO2`, the fold change (FC) in assay [3] and in [4] was 0 in each case.
For the compound `CC(C)CNC(=O)/C=C/C=C/c1ccc2c(c1)OCO2`, the values for the fold change (FC) in [1] and in assay [2] were 2 and 0, respectively.
As to `NC(=O)c1ccc(NC(=O)/C=C/C=C/c2ccc3c(c2)OCO3)cc1`, the values for the fold change (FC) in [1] and in assay [2] were 2 and 0, respectively.
`Cc1ccccc1NC(=O)/C=C/C=C/c1ccc2c(c1)OCO2`: the fold change (FC) in [3] and in assay [4] was 0 throughout.
In the case of `CC(=O)Nc1ccc(NC(=O)/C=C/C=C/c2ccc3c(c2)OCO3)cc1`, the fold change (FC) in assay [7] came to 2; in assay [1] it was 4; in assay [8], 0; in [2], 2.
As for `CCCCNC(=O)/C=C/C=C/c1ccc2c(c1)OCO2`, the fold change (FC) in [9] and in [10] was 0 each time.
As for `N#Cc1cccc(NC(=O)CCCCc2ccc3c(c2)OCO3)c1`, the fold change (FC) in assay [3] and in assay [4] was 0 in each case.
For the compound `N#Cc1ccc(NC(=O)/C=C/C=C/c2ccc3c(c2)OCO3)cc1`, the fold change (FC) in assay [1] is 2; in assay [2], 0.
For the compound `O=C(/C=C/C=C/c1ccc2c(c1)OCO2)Nc1ccc(C(=O)Nc2ccccc2)cc1`, the fold change (FC) in [5] was 2; in [6] it was 0; in assay [1], 4; in assay [2] it was 0.
`CCCNC(=O)/C=C/C=C/c1ccc2c(c1)OCO2`: the fold change (FC) in assay [3] and in [4] was 0 throughout.
For `COC(=O)[C@H]1[C@H]2C[C@@H]3c4[nH]c5cc(OC)ccc5c4CCN3C[C@H]2C[C@@H](OC(=O)c2cc(OC)c(OC)c(OC)c2)[C@@H]1OC`, the fold change (FC) turned out to be 4 in assay [1] and 2 in assay [2].
Taken in the same sequence, the figures for `N#CCc1ccc(NC(=O)/C=C/C=C/c2ccc3c(c2)OCO3)cc1` were 2 and 0.
With `O=C(/C=C/C=C/c1ccc2c(c1)OCO2)Nc1ccc(CO)cc1`, the fold change (FC) in assay [7] amounted to 2; in assay [8] it was 0.
Consider `O=C(/C=C/C=C/c1ccc2c(c1)OCO2)Nc1ccc(NC(=O)c2ccccc2)cc1`, for which the fold change (FC) was 2 in assay [5] and 0 in [6].
Consider `O=C(/C=C/C=C/c1ccc2c(c1)OCO2)Nc1cccc(CO)c1`, for which the fold change (FC) in [1] came to 2; in [2] it was 0.
Take `O=C(/C=C/C=C/c1ccc2c(c1)OCO2)Nc1nc2ccccc2s1`: the fold change (FC) in [7] and in [8] was 2 throughout.
For the compound `N#Cc1cccc(NC(=O)/C=C/C=C/c2ccc3c(c2)OCO3)c1`, the fold change (FC) in assay [7] amounted to 4; in assay [11] it was 2; in assay [8] it was 0; in assay [12], 0.
As for `O=C(/C=C/C=C/c1ccc2c(c1)OCO2)NCC(O)c1ccccc1` (stereo not given), the results for the fold change (FC) in assay [13] and in [14] were 0 and 2, respectively.
Consider `O=C(/C=C/C=C/c1ccc2c(c1)OCO2)Nc1ccccc1`, for which the fold change (FC) in assay [13] and in assay [14] was 2 throughout.
As for `CCN(CC)C(=O)/C=C/C=C/c1ccc2c(c1)OCO2`, the values for the fold change (FC) in assay [1] and in assay [2] were 2 and 0, respectively.
`CC(=O)Nc1cccc(NC(=O)/C=C/C=C/c2ccc3c(c2)OCO3)c1`: the fold change (FC) is 2 in assay [13], 2 in assay [7], 0 in assay [8] and 4 in [14].
Consider `CC(=O)Nc1ccccc1NC(=O)/C=C/C=C/c1ccc2c(c1)OCO2`, for which the fold change (FC) was 2 in [7], 4 in assay [1], 0 in [8] and 2 in assay [2].
In the case of `CC[C@H](CO)NC(=O)/C=C/C=C/c1ccc2c(c1)OCO2`, the fold change (FC) in assay [3] and in assay [4] was 0 in each case.
In the case of `COc1ccc(NC(=O)/C=C/C=C/c2ccc3c(c2)OCO3)cc1`, the fold change (FC) in [3] and in assay [4] was 0 each time.
As to `CC(C)N(C(=O)/C=C/C=C/c1ccc2c(c1)OCO2)C(C)C`, the fold change (FC) in assay [1] and in [2] was 2 in each case.
As to `CC(C)CNC(=O)CCCCc1ccc2c(c1)OCO2`, the fold change (FC) in assay [3] and in assay [4] was 0 each time.
As for `CC(C)c1cc2c(c(O)c1O)[C@@]1(C(=O)O)CCCC(C)(C)[C@@H]1CC2`, the fold change (FC) in assay [1] and in assay [2] was 2 in each case.
Consider `CN1CCN(C(=O)/C=C/C=C/c2ccc3c(c2)OCO3)CC1`, for which the fold change (FC) came to 2 in assay [1] and 0 in assay [2].
For the compound `O=C(/C=C/C=C/c1ccc2c(c1)OCO2)Nc1ccc2c(c1)OCO2`, the fold change (FC) in assay [3] and in assay [4] was 0 in each case.
